MEKK2wt PB1 HTS – raises or lowers MEK5 binding to wildtype human MEKK2 PB1 domain; Q9Y2U5; 290,000 tested, 1.1% active; bead flow cytometry, Alexa488-MEK5 binding to MEKK2 WT; actives lie on both sides; binding response (% of control), % at 10 µM; AID 1531; in the data active means binding response below about 67% or above about 130%
UBC13 polyUb – human UBC13 polyubiquitination inhibition; UBC13 polyubiquitin chain formation, TR-FRET; inhibition, % at 20 µM; 330,000 tested, 0.47% active; AID 485273; in the data active means inhibition above about 45%, passing the limit was not always enough
Target sequence (P61088 whole entry, looked up): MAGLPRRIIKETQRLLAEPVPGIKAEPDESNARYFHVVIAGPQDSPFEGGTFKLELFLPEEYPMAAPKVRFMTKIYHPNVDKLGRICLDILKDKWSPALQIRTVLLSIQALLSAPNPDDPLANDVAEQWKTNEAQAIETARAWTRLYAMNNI
Apaf1 inhib – inhibitors of human Apaf-1 apoptosome; O14727; reconstituted apoptosome caspase-3 activity, DEVD-Rh110 fluorescence; inhibition, % at 20 µM; 330,000 tested, 0.71% active; active means inhibition of at least 40% at 20 µM
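Material: reconstituted apoptosome with Apaf-1, cytochrome c, caspase-9, procaspase-3, dATP; medium: pH 7.5 Hepes buffer with CHAPS, BSA, DTT; also added: cytochrome c and DEVD-Rh110 substrate; timing: 30 min plus 50 min, RT; signal: Rh110 fluorescence intensity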
MEKK2mut PB1 HTS – signal of MEK5 binding to mutant human MEKK2 PB1 domain | percent response, % at 10 µM | 290,000 tested, 0.35% active | bead flow cytometry, Alexa488-MEK5 binding to MEKK2 mutant; in the data active means percent response above about 24%, passing the limit was not always enough
MEKK3 PB1 HTS – raises or lowers MEK5 binding to the human MEKK3 PB1 domain; bead-based flow cytometry, Alexa488-MEK5 binding to MEKK3; actives lie on both sides; 0 = blocked by unlabeled MEK5, 100 = vehicle; AID 1529; binding response (% of control), % at 10 µM; 290,000 tested, 1.4% active;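 active means binding response more than 3 SD above or below the average of its plate-row segment, actives on both sides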;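 further: Alexa488 bead fluorescence after subtracting the streptavidin-only scavenger bead signal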
DSG3 Ab inh – human desmoglein-3 autoantibody binding inhibition; 310,000 tested, 0.48% active; binding (percent of control), % at 10 µM; P32926; DSG3-coupled beads, scFv-anti-DSG3-GFP binding, flow cytometry; active compounds read low;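 active means binding more than 3 SD below its plate's average and above zero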;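 further: hits lower antibody fragment binding to DSG3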
Apaf-1 inh conf – Apaf-1 inhibition, single-dose confirmed; shares compounds with Apaf1 inhib; reconstituted apoptosome, caspase-3 DEVD-Rh110 fluorescence; inhibition, % at 20 µM; 1,800 tested, 25% active;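 active means mean inhibition of at least 40% at 20 µM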
Rh110 interf inh – Rh110 signal interference in Apaf-1 inhibitor counter-screen; shares compounds with Apaf1 inhib; Rh110 fluorescence interference, quenched caspase reaction; activation (fluorescence interference), % at 20 µM; 1,800 tested, under 10 active;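 active means signal rise of 40% or more at 20 µM, treated as a fluorescence artifact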
Fluor interf inh – shows fluorescence interference in the Apaf-1 inhibitor assay format; fluorescence interference counterscreen, Apaf-1 assay format; shares compounds with Apaf1 inhib; 460 tested, under 10 active; IC50, µM; call rule not given here
A number is an active result; n = inactive; x = no result given. This is a sample that favours compounds with a hit; in the whole collection about 3.2% have one here.

SMILES | MEKK2wt PB1 HTS | UBC13 polyUb | Apaf1 inhib | MEKK2mut PB1 HTS | MEKK3 PB1 HTS | DSG3 Ab inh | Apaf-1 inh conf | Rh110 interf inh | others
COc1ccc(NC(=O)C[C@H]2C(=O)N(c3ccc(OC)cc3)C[C@@H]2C)cc1 | x | x | x | x | x | n | x | x
O=c1[nH]c(N2CCOCC2)cc2ccccc12 | n | n | 92.5 | n | n | n | 74.0 | n | Fluor interf inh=n
CC(=O)N1CCN(C(=S)NC(=O)C23CC4CC(CC(C4)C2)C3)CC1 | n | n | 48 | n | n | n | n | n
CCO[C@@H]1OC(C(=O)N2CCN(Cc3ccc4c(c3)OCO4)CC2)=C[C@H](c2ccc(C(F)(F)F)cc2)[C@H]1CCCO | n | n | 41.8 | n | n | n | n | n
O=C1/C(=C/Nc2ccc3c(c2)OCO3)CCc2ccccc21 | n | n | 45 | n | n | n | n | n
CN(C=[N+](C)C)c1cccc2c1C(=O)c1ccccc1C2=O | n | n | 43 | n | n | n | n | n
CCN(C(=O)CSc1nccc(=O)[nH]1)c1cccc2ccccc12 | x | n | n | x | x | n | x | x
COc1ccccc1CN(C(=O)CNC(=O)c1ccco1)C(C(=O)NCC1CCCO1)c1ccc(OC)c(OC)c1 (stereo unspecified) | n | n | n | n | n | x | x | x
NC(=O)c1nsc(C(=O)N(c2ccccc2)C(C(=O)NCC2CCCO2)c2cccs2)c1N (stereo unspecified) | n | n | n | n | n | n | x | x
CCc1ccc(O)c(N=Cc2ccccc2O)c1 | n | n | n | n | n | n | x | x
C=CCOC(=O)COc1ccc2c3c(c(=O)oc2c1)CCCC3 | x | x | x | x | x | n | x | x
Cc1cc(C(=O)N/N=C/c2c(C)[nH]n(-c3ccccc3)c2=O)n[nH]1 | n | n | 77 | n | n | n | 80 | n | Fluor interf inh=n
CC(=O)N(Cc1ccc(F)cc1)C1=C(NCCc2ccccc2)C(=O)c2ccccc2C1=O | n | n | 77.9 | n | n | n | 75.7 | n | Fluor interf inh=n
CCCCCCSc1ccc(-c2nc3cnccn3c2NCCCC)cc1 | x | n | 56 | x | x | x | n | n
Cc1[nH]n(-c2ccccc2)c(=O)c1N=Nc1cccc(S(=O)(=O)N2CCOCC2)c1 | n | n | 45.7 | n | n | 64.3 | n | n
COc1ccc(N/C=C2\CCc3ccccc3C2=O)cc1 | n | n | 79 | n | n | n | n | n
Cc1nn(-c2ccccc2)c(N2CCCC2)c1/C=C1\N=C(c2ccc(OC(C)C)cc2)OC1=O | n | n | 51.7 | n | n | n | n | n
CCOC(=O)N1CCN(S(=O)(=O)N2CCCC(C(=O)NCc3cc(OC)ccc3OC)C2)CC1 (stereo unspecified) | x | x | x | x | x | n | x | x
CCCCNc1c(-c2ccc(OC)c(SC(C)CC)c2)nc2cc(C)ccn12 (stereo unspecified) | x | n | 49 | x | x | n | n | n
C[C@H](CO)N1C[C@H](C)[C@@H](CN(C)S(=O)(=O)c2cccs2)Oc2ccc(NS(=O)(=O)c3ccccc3)cc2C1=O | x | n | n | x | x | n | x | x
CCOC(=O)CCC(NC(=O)c1ccc(Nc2nc3ccccc3nc2C(=O)OCC)cc1)C(=O)OCC (stereo unspecified) | x | x | x | x | x | n | x | x
COc1ccc(C2NC(C(=O)O)Cc3c2[nH]c2ccccc32)cc1CN1CCN(c2ccc(F)cc2)CC1 (stereo unspecified) | n | n | n | n | n | n | x | x
COc1ccc2c(c1)CC/C(=C\Nc1ccc3c(c1)OCO3)C2=O | n | n | 78 | n | n | n | 47 | n | Fluor interf inh=n
Cc1cc(C)cc(OCC(=O)Nc2ccc(N3CCCC3)cc2)c1 | n | n | 40.7 | n | n | n | n | n
COc1cc(/C=N/N(C)C2=NS(=O)(=O)c3ccccc32)cc(OC)c1OC | n | n | n | n | n | n | x | x
SMILES | MEKK2wt PB1 HTS | UBC13 polyUb | Apaf1 inhib | MEKK2mut PB1 HTS | MEKK3 PB1 HTS | DSG3 Ab inh | Apaf-1 inh conf | Rh110 interf inh | others
CC1=NN(Cc2ccccc2)C(=O)C1 | n | n | 65 | n | n | n | n | n
CC1(C)C=C2C(=NN(c3ccccc3)C(N)=C2C#N)CO1 | n | n | 47 | n | n | n | 98 | n | Fluor interf inh=n
C[C@@]12C(=O)OC(=O)[C@]1(C)C1CCC2O1 | x | n | n | x | x | n | x | x
CC(C)C(=O)NC(c1cccs1)c1cc([N+](=O)[O-])c2cccnc2c1O (stereo unspecified) | n | n | 68.3 | n | n | n | n | n
CC1Cc2cccc3ccc(=O)n(c23)C1 (stereo unspecified) | x | x | x | x | x | n | x | x
CSCCC(NC(=O)c1ccccc1Br)C(=O)N1CCN(C(C)=O)CC1 (stereo unspecified) | x | n | 48.1 | x | x | x | n | n
Cc1ccc(C(=O)c2c(C)oc3c2C(=O)C(=O)c2ccccc2-3)cc1 | n | n | 88.4 | n | n | n | 73.4 | n | Fluor interf inh=n
Cc1cccnc1NC(=O)c1ccc(OCC2CCCO2)cc1 (stereo unspecified) | x | n | 54.3 | x | x | n | n | n
CC(=O)c1ccc2c(c1)C1C=CCC1C(c1ccncc1)N2 (stereo unspecified) | n | n | 59.6 | n | n | n | n | n
C[C@@H]1CN([C@H](C)CO)C(=O)CCCn2nncc2CO[C@H]1CN(C)Cc1cccc(O)c1 | x | x | x | x | x | n | x | x
CC(=O)N1CCn2c3c(c(=O)c4cc(C)ccc42)CCC31 (stereo unspecified) | x | n | 73.1 | x | x | n | n | n
O=C1C(N2CCOCC2)=C(n2nnc3ccccc32)C(=O)c2ccccc21 | n | n | 93.6 | n | n | n | 96.8 | n | Fluor interf inh=n
CC(Sc1nnc2n1CCCCC2)C(=O)Nc1ccc(S(N)(=O)=O)cc1 (stereo unspecified) | x | n | n | x | x | n | x | x
COc1ccc(S(=O)(=O)N(C)C[C@H]2Oc3c(NS(=O)(=O)c4cn(C)cn4)cccc3C(=O)N([C@H](C)CO)C[C@@H]2C)cc1 | x | n | n | x | x | n | x | x
CCN(CC(=O)Nc1ccc(NC(C)=O)cc1)C(=O)c1ccccc1Sc1ccccc1C#N | x | n | 55.7 | x | x | n | n | n
CCCCCCSc1cc(-c2nc3ccc(C)cn3c2NCCCC)ccc1OC | x | n | 46 | x | x | n | n | n
O=C(Nc1cc([N+](=O)[O-])ccc1Cl)C1CC1 | n | n | n | n | n | n | x | x
CN(C(=O)COC(=O)c1cccc(Cl)c1)C1CCS(=O)(=O)C1 (stereo unspecified) | x | n | n | x | x | n | x | x
Fc1ccc(-n2cc(CNCCc3ccncc3)c(-c3ccccc3Cl)n2)cc1 | n | n | n | n | n | n | x | x
Cc1ccc2[nH]c3c(c2c1)CN(C(=O)CN1CCCc2ccccc21)CC3 | n | n | 78 | n | n | x | n | n
Clc1ccc2nc(CSCc3ccccc3)cn2c1 | n | n | n | n | n | n | x | x
COc1ccccc1C(=O)Nc1ccc(Oc2nnc(-c3ccc(C)cc3)c3ccccc23)cc1 | n | n | 40 | n | n | n | n | n
COc1ccc(CC(=O)N/N=C(/C)CC(=O)N(C)c2ccccc2)cc1 | n | n | n | n | n | n | x | x
